Many of the other results were omitted from the sample, so hits are more common in it than they were.
A1 apoptosis 2 = compounds inhibiting A1, read as caspase activation; MEF A1-2A-BIM cells, caspase-Glo luminescence, 3 h; percent of clofoctol response, DMSO zero; caspase activation, % (no concentration beside the values); 24,000 tested, under 10 active; AID 2465; in the data active = caspase activation above about 5.9%
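System: mouse embryonic fibroblasts co-expressing A1 and BIM (A1-2A-BIM), primed for A1 dependence; amount: 2500 cells/well; doses: 50 nL pinned compound; schedule: cells settled overnight, compound exposure 3 h at 37 °C, 5% CO2; detection: Caspase-Glo 3/7 luminescence, 1 h at room temperature; read-out: Caspase-3/7 activation, seen as rise in luminescence signal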
INS-1E rescue = INS-1E beta cell protection from cytokine death; 20,000 compounds, 0.1% hits; INS-1E cytokine-induced death, ATP luminescence, 48 h; normalised: neutral wells 0, positive control 100; protection from cytokine-induced ATP loss, % at 10 µM;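 active = mean replicate protection from cytokine-induced ATP loss at least 50% and at least 75% of replicates each reaching 50%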
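Assay system: INS-1E rat insulinoma cells. Amount: 8000 cells per well. Medium: phenol-red-free RPMI with 5% fetal bovine serum. Reagent: IL-1β, TNF-α and IFN-γ cytokine mix. Doses: one compound concentration, pin transfer. Schedule: 48 h co-treatment, 10 min post-lysis read. Detection: CellTiter-Glo luminescence measuring cellular ATP.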
T cruzi intra = intracellular Trypanosoma cruzi inhibition | intracellular Trypanosoma cruzi in host cells, plate reader | activity score (inhibition), % at 5.01 µM | 22,000 compounds, 4.9% hits | AID 651903; in the data active = activity score above about 55%;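 also: parasites and compound incubated about four days before reading; 0% = median of neutral control wells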
The depositor's hits bear a star; ? = inconclusive; / = not tested or not shown.

SMILES	A1 apoptosis 2	INS-1E rescue	T cruzi intra
C[C@@H]1CCCCO[C@H](CN(C)Cc2ccc3c(c2)OCO3)[C@@H](C)CN([C@H](C)CO)C(=O)c2cc(NC(=O)Nc3ccc(C(F)(F)F)cc3)ccc2O1	0	-42	78*
C[C@H](CO)N1C[C@H](C)[C@H](CN(C)C(=O)NC2CCCCC2)Oc2ncc(C#Cc3ccc(C(F)(F)F)cc3)cc2C1=O	/	-27	88*
C[C@H]1CN([C@@H](C)CO)C(=O)c2cc(NS(=O)(=O)c3ccc(F)cc3)ccc2O[C@H]1CN(C)Cc1ccc(C(F)(F)F)cc1	/	/	55*
C[C@H](CO)N1C[C@H](C)[C@H](CN(C)Cc2ccc(C(=O)Nc3ccccc3N)cc2)Oc2ccc(NS(=O)(=O)c3ccc(F)cc3)cc2CC1=O	/	?	64*
C[C@H]1CCCCO[C@H](CN(C)Cc2ccc(C(F)(F)F)cc2)[C@@H](C)CN([C@@H](C)CO)C(=O)c2cc(NC(=O)Nc3ccc(C(F)(F)F)cc3)ccc2O1	0	/	/
C[C@@H]1CN([C@@H](C)CO)C(=O)c2cccc(NC(=O)CCCCCC(=O)Nc3ccccc3N)c2O[C@H]1CN(C)S(=O)(=O)c1ccc(F)cc1	/	-15	-6
Cc1ccc(S(=O)(=O)Nc2ccc3c(c2)CC(=O)N([C@H](C)CO)C[C@@H](C)[C@@H](CN(C)Cc2ccc(Oc4ccccc4)cc2)O3)cc1	/	-22	65*
Cc1ccc(S(=O)(=O)Nc2ccc3c(c2)C(=O)N([C@H](C)CO)C[C@@H](C)[C@H](CN(C)Cc2ccc(Cl)c(Cl)c2)OCCCC[C@@H](C)O3)cc1	-1	/	/
C[C@H]1CN([C@@H](C)CO)C(=O)c2cc(N(C)C)ccc2O[C@H]1CN(C)Cc1ccc(C(=O)Nc2ccccc2N)cc1	/	6	17
COc1ccc(/C=N/NC(=O)CCCCCCC(=O)Nc2ccccc2O)cc1	0	10	-11
C[C@@H]1CN([C@H](C)CO)C(=O)c2cccc(NC(=O)C3CCCCC3)c2O[C@@H]1CN(C)Cc1ccc(-c2ccccc2)cc1	/	-65	46
COc1ccc(S(=O)(=O)N(C)C[C@H]2OCCCC[C@@H](C)Oc3ccc(NS(=O)(=O)c4cn(C)cn4)cc3C(=O)N([C@H](C)CO)C[C@H]2C)cc1	1	/	/
C[C@H]1CN([C@@H](C)CO)C(=O)Cc2cc(NC(=O)C3CCCCC3)ccc2O[C@@H]1CN(C)Cc1ccc2c(c1)OCO2	/	-11	66*
Cc1noc(C)c1S(=O)(=O)Nc1ccc2c(c1)C(=O)N([C@H](C)CO)C[C@H](C)[C@@H](CN(C)S(=O)(=O)c1ccc(F)cc1)OCCCC[C@@H](C)O2	/	-6	-2
Cc1noc(C)c1S(=O)(=O)Nc1ccc2c(c1)CC(=O)N([C@@H](C)CO)C[C@H](C)[C@H](CN(C)Cc1ccc(C(=O)Nc3ccccc3N)cc1)O2	0	/	/
C[C@H](CO)N1C[C@H](C)[C@H](CN(C)C(=O)NC2CCCCC2)Oc2ncc(C#Cc3ccc(F)cc3)cc2C1=O	2	-19	34
C[C@H]1CN([C@@H](C)CO)C(=O)c2cccc(NC(=O)c3cnccn3)c2O[C@@H]1CN(C)Cc1ccc(Cl)c(Cl)c1	/	-8	-11
C[C@@H]1CN([C@H](C)CO)C(=O)c2cccc(N(C)C)c2O[C@@H]1CN(C)Cc1ccc(C(=O)Nc2ccccc2N)cc1	/	8	28
C[C@H]1CN([C@@H](C)CO)C(=O)c2cccc(NC(=O)c3nc4ccccc4s3)c2O[C@H]1CN(C)Cc1ccc(Cl)c(Cl)c1	/	-8	?
C[C@@H]1CN([C@H](C)CO)C(=O)c2cc(NC(=O)Nc3ccc(C(F)(F)F)cc3)ccc2O[C@H]1CN(C)Cc1ccc(C(=O)Nc2ccccc2N)cc1	0	-13	57*
C[C@@H]1CN([C@@H](C)CO)C(=O)Cc2cc(NS(=O)(=O)c3ccc(Cl)cc3)ccc2O[C@H]1CN(C)Cc1ccccc1	0	/	/
C[C@H]1CN([C@@H](C)CO)C(=O)c2cccc(NC(=O)c3nc4ccccc4s3)c2O[C@@H]1CN(C)S(=O)(=O)c1cccs1	1	-8	25
C[C@@H]1CCCCO[C@H](CN(C)Cc2ccncc2)[C@@H](C)CN([C@H](C)CO)C(=O)c2cc(NC(=O)Nc3ccc4c(c3)OCO4)ccc2O1	/	-5	-5
C[C@H](CO)N1C[C@H](C)[C@H](CN(C)Cc2ccc3c(c2)OCO3)Oc2c(NC(=O)c3ccncc3)cccc2C1=O	2	-1	64*
CC(C)NC(=O)Nc1cccc2c1O[C@@H](CN(C)Cc1ccc(C(F)(F)F)cc1)[C@H](C)CN([C@@H](C)CO)C2=O	-1	0	1
